Measured values: ChEMBL document CHEMBL4177770, “Discovery of MK-6169, a Potent Pan-Genotype Hepatitis C Virus NS5A Inhibitor with Optimized Activity against Common Resistance-Associated Substitutions” (J Med Chem, 2018)
Where a chain is given by its changes, count along the chain named.

Key:
[1] = molecular target: T1, Nonstructural protein 5A (Hepatitis C virus) (UniProt Q5L478); test: Inhibition of NS5A in HCV genotype 1a infected in HuH7 replicon cells assessed as decrease in viral replication after 3 days by RT-PCR method; assay type: cell-based; details: Hepatitis C virus subtype 1a
T1 sequence (whole entry): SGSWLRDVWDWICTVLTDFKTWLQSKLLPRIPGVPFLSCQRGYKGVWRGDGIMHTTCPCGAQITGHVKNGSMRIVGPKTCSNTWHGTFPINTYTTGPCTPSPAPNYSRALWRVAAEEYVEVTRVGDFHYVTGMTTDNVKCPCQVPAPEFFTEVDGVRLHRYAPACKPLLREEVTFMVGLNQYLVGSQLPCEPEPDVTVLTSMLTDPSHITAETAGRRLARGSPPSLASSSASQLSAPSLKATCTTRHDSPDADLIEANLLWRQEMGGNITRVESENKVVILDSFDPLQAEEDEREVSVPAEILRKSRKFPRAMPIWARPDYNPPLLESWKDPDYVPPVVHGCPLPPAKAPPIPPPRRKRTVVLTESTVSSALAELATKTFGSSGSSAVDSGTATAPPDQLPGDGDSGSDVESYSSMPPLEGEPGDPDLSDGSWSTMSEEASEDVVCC

[2] = molecular target: T1, Nonstructural protein 5A (Hepatitis C virus); test: Inhibition of NS5A in HCV genotype 1b infected in HuH7 replicon cells assessed as decrease in viral replication after 3 days by RT-PCR method; assay type: cell-based; details: Hepatitis C virus subtype 1b
[3] = molecular target: T1, Nonstructural protein 5A (Hepatitis C virus); test: Inhibition of NS5A L31M mutant in HCV genotype 2b infected in HuH7 replicon cells assessed as decrease in viral replication after 3 days by RT-PCR method; assay type: cell-based; details: Hepatitis C virus subtype 2b
[4] = molecular target: T1, Nonstructural protein 5A (Hepatitis C virus); test: Inhibition of NS5A in HCV genotype 3a infected in HuH7 replicon cells assessed as decrease in viral replication after 3 days by RT-PCR method; assay type: cell-based; details: Hepatitis C virus subtype 3a
[5] = molecular target: T1, Nonstructural protein 5A (Hepatitis C virus); test: Inhibition of NS5A in HCV genotype 4a infected in HuH7 replicon cells assessed as decrease in viral replication after 3 days by RT-PCR method; assay type: cell-based; details: Hepatitis C virus subtype 4a
[6] = system: T2, Nonstructural protein 5A (Hepatitis C virus), Q5L478 [Y93H]; test: Inhibition of NS5A Y93H mutant in HCV genotype 1a infected in HuH7 replicon cells assessed as decrease in viral replication after 3 days by RT-PCR method; assay type: cell-based; details: Hepatitis C virus subtype 1a
T2 sequence (whole entry): T1 sequence (whole entry) with Y93H

[7] = molecular target: T1, Nonstructural protein 5A (Hepatitis C virus); test: Inhibition of NS5A L31V mutant in HCV genotype 1a infected in HuH7 replicon cells assessed as decrease in viral replication after 3 days by RT-PCR method; assay type: cell-based; details: Hepatitis C virus subtype 1a
[8] = Half life in Wistar Han rat at 2 mg/kg, iv by LC/MS method; assay type: ADME, organism-based; details: in vivo
Outline: (§1)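 Male Wistar Han rats, two per group, dosed IV at 2 mg/kg in 60% PEG200. Plasma was obtained by centrifuging the blood, and compound concentrations were measured by LC/MS.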

[9] = Clearance in Wistar Han rat at 2 mg/kg, iv by LC/MS method; assay type: ADME, organism-based; details: in vivo; outline: as §1
[10] = AUC in Wistar Han rat at 10 mg/kg, po by LC/MS method; assay type: ADME, organism-based; details: in vivo
Outline: (§2)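 Male Wistar Han rats, two per dosing group, dosed orally at 10 mg/kg in 10% TWEEN. Plasma was separated from collected blood by centrifugation and analysed by LC/MS.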

[11] = Cmax in Wistar Han rat at 10 mg/kg, po by LC/MS method; assay type: ADME, organism-based; set-up: dose 10 mg/kg, route oral; details: in vivo; outline: as §2
[12] = Drug level in Wistar Han rat at 10 mg/kg, po measured at 24 hrs by LC/MS method; assay type: ADME, organism-based; details: in vivo, read-out: Drug uptake; outline: as §2
[13] = Oral bioavailability in Wistar Han rat at 10 mg/kg by LC/MS method; assay type: ADME, organism-based; details: in vivo; outline: as §2

Compound | EC90 [1] | EC90 [2] | EC90 [3] | EC90 [4] | EC90 [5] | EC90 [6] | EC90 [7] | half-life [8] | clearance [9] | AUC [10] | Cmax [11] | concentration at 24 h [12] | bioavailability [13]
COC(=O)N[C@H](C(=O)N1CCC[C@H]1c1ncc(-c2cc(F)c3c(c2)O[C@@H](c2ccc(C4CC4)s2)n2c-3cc3cc(-c4cnc([C@@H]5CCCN5C(=O)[C@@H](NC(=O)OC)[C@H]5CCOC(C)(C)C5)[nH]4)ccc32)[nH]1)C(C)C | 4 pM | 7 pM | 27 pM | 9 pM | 7 pM | 18 pM | 2 pM | 5.2 h | 11 mL/min/kg | 0.24 µM·h | 25 nM | 1 nM | 1.6%
COC(=O)N[C@H](C(=O)N1CCC[C@H]1c1ncc(-c2ccc3c(c2)cc2n3[C@H](c3ccc(C4CC4)s3)Oc3cc(-c4cnc([C@@H]5CCCN5C(=O)[C@@H](NC(=O)OC)[C@@H]5CCOC(C)(C)C5)[nH]4)cc(F)c3-2)[nH]1)C(C)C | 6 pM | 5 pM | 31 pM | 13 pM | 4 pM | 36 pM | 1 pM | 6 h | 9 mL/min/kg | 0.45 µM·h | 40 nM | 4 nM | 2%
COC(=O)N[C@H](C(=O)N1CCC[C@H]1c1ncc(-c2cc(F)c3c(c2)O[C@@H](c2ccc(C4CC4)s2)n2c-3cc3cc(-c4cnc([C@@H]5CCCN5C(=O)[C@@H](NC(=O)OC)C5CC(C)(C)OC(C)(C)C5)[nH]4)ccc32)[nH]1)C(C)C | 4 pM | 2 pM | 73 pM | 7 pM | 4 pM | 47 pM | 4 pM | 7.7 h | 7 mL/min/kg | 0.7 µM·h | 76 nM | 5 nM | 3.1%
CCc1ccc([C@@H]2Oc3cc(-c4cnc([C@@H]5CCCN5C(=O)[C@@H](NC(=O)OC)C(C)C)[nH]4)cc(F)c3-c3cc4cc(-c5cnc([C@@H]6CCCN6C(=O)[C@@H](NC(=O)OC)[C@@H]6CCOC(C)(C)C6)[nH]5)ccc4n32)s1 | 5 pM | 6 pM | 28 pM | 9 pM | 7 pM | 38 pM | 3 pM | 5.2 h | 8 mL/min/kg | 0.78 µM·h | 110 nM | 4 nM | 3.5%
COC(=O)N[C@H](C(=O)N1CCC[C@H]1c1ncc(-c2cc(F)c3c(c2)O[C@@H](c2ccc4c(c2)OCCC4)n2c-3cc3cc(-c4cnc([C@@H]5CCCN5C(=O)[C@@H](NC(=O)OC)[C@@H]5CCOC(C)(C)C5)[nH]4)ccc32)[nH]1)C(C)C | 3 pM | 5 pM | 17 pM | 7 pM | 5 pM | 48 pM | 4 pM | 3.8 h | 25 mL/min/kg | 0.08 µM·h | 10 nM | 1 nM | 1.2%
CCc1ncc([C@@H]2Oc3cc(-c4cnc([C@@H]5CCCN5C(=O)[C@@H](NC(=O)OC)C(C)C)[nH]4)cc(F)c3-c3cc4cc(-c5cnc([C@@H]6CCCN6C(=O)[C@@H](NC(=O)OC)[C@@H]6CCOC(C)(C)C6)[nH]5)ccc4n32)s1 | 6 pM | 5 pM | 41 pM | 6 pM | 4 pM | 17 pM | 5 pM | 5.3 h | 29 mL/min/kg | 0.05 µM·h | 10 nM | 1 nM | 0.8%
COC(=O)N[C@H](C(=O)N1CCC[C@H]1c1ncc(-c2cc(F)c3c(c2)O[C@@H](c2ccc(C4CC4)s2)n2c-3cc3cc(-c4cnc([C@@H]5CCCN5C(=O)[C@@H](NC(=O)OC)C5CCOC6(CC6)C5)[nH]4)ccc32)[nH]1)C(C)C (some centres not stated) | 6 pM | 4 pM | 36 pM | 8 pM | 4 pM | 49 pM | 7 pM | 5.7 h | 5 mL/min/kg | 0.58 µM·h | 57 nM | 4 nM | 1.9%
COC(=O)N[C@H](C(=O)N1CCC[C@H]1c1ncc(-c2cc(F)c3c(c2)O[C@@H](c2cnc(C4CC4)s2)n2c-3cc3cc(-c4cnc([C@@H]5CCCN5C(=O)[C@@H](NC(=O)OC)[C@@H]5CCOC(C)(C)C5)[nH]4)ccc32)[nH]1)C(C)C | 6 pM | 6 pM | 15 pM | 15 pM | 7 pM | 29 pM | 6 pM | 4 h | 9 mL/min/kg | 0.51 µM·h | 60 nM | 4 nM | 2.8%
COC(=O)N[C@H](C(=O)N1CCC[C@H]1c1ncc(-c2cc(F)c3c(c2)O[C@@H](c2ccc(C4CC4)s2)n2c-3cc3cc(-c4cnc([C@@H]5CCCN5C(=O)[C@@H](NC(=O)OC)C5CCO[C@@H](C)C5)[nH]4)ccc32)[nH]1)C(C)C (some centres not stated) | 5 pM | 7 pM | 23 pM | 8 pM | 7 pM | 13 pM | 2 pM | 5.5 h | 11 mL/min/kg | 0.19 µM·h | 21 nM | 1 nM | 1.3%
